Tests used:
[1] = Lipophilicity, logP of compound; format: physicochemical; details: octanol/water
[2] = Inhibition of collagenase (unknown origin) transfected in human HeLa cells by luciferase reporter gene assay; format: cell-based
HeLa = test: Inhibition of collagenase (unknown origin) transfected in human HeLa cells by luciferase reporter gene assay relative to control; format: cell-based
THP-1 [3] = test: Immunomodulatory activity in human THP1 cells assessed as reduction in LPS-induced IL-8 production; format: functional, cell-based
Procedure, shortened: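 Human promyeloid THP-1 cells were stimulated with lipopolysaccharide to induce IL-8 synthesis, and inhibition of IL-8 production by the test compound was measured.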

THP-1 [4] = test: Immunomodulatory activity in human THP1 cells assessed as reduction in LPS-induced IL-8 production relative to control; format: functional
PBMC [5] = test: Inhibition of LPS-induced TNFalpha release in human PBMC cells; format: functional, cell-based
Procedure, shortened: (§1)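 Primary human peripheral blood mononuclear cells were stimulated with LPS (IL-12p40, TNFα) or PHA (IFNγ, IL-2, IL-4). Cytokine release was measured with test compound, and clobetasol and dexamethasone were run in parallel as reference glucocorticoids.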

PBMC [6] = test: Inhibition of LPS-induced TNFalpha release in human PBMC cells relative to control; format: functional
PBMC [7] = test: Inhibition of LPS-induced IL12p40 release in human PBMC cells; format: functional, cell-based; procedure, shortened: as §1
PBMC [8] = test: Inhibition of LPS-induced IL12p40 release in human PBMC cells relative to control; format: functional
PBMC [9] = test: Inhibition of PHA-induced IL2 release in human PBMC cells; format: functional, cell-based; procedure, shortened: as §1
PBMC [10] = test: Inhibition of PHA-induced IL2 release in human PBMC cells relative to control; format: functional
PBMC [11] = test: Inhibition of PHA-induced IFNgamma release in human PBMC cells; format: functional, cell-based; procedure, shortened: as §1
PBMC [12] = test: Inhibition of PHA-induced IFNgamma release in human PBMC cells relative to control; format: functional
PBMC [13] = test: Inhibition of PHA-induced IL4 release in human PBMC cells; format: functional, cell-based; procedure, shortened: as §1
PBMC [14] = test: Inhibition of PHA-induced IL4 release in human PBMC cells relative to control; format: functional
[15] = Metabolic stability in human Hepatocyte assessed as intrinsic clearance; format: ADME, cell-based; details: hepatocytes, read-out: CLH (converted)
[16] = Metabolic stability in rat Hepatocyte assessed as intrinsic clearance; format: ADME, cell-based; details: hepatocytes, read-out: CLH (converted)
[17] = Metabolic stability in dog Hepatocyte assessed as intrinsic clearance; format: ADME, cell-based, Canis lupus familiaris; details: hepatocytes, read-out: CLH (converted)
[18] = Apparent permeability from apical to basolateral side in human Caco2 cells; format: ADME, cell-based; details: Caco-2
Procedure, shortened: (§2)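 Caco-2 monolayers. Apparent permeability (Papp) was measured from the apical to the basolateral compartment and also in the reverse direction. Efflux ratio is Papp B→A divided by Papp A→B.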

[19] = Efflux ratio of apparent permeability from apical to basolateral side in human Caco2 cells; format: ADME, cell-based; details: Caco-2; procedure, shortened: as §2
[20] = Drug metabolism in human Hepatocyte assessed as demethylation product M-1 formation; format: ADME, cell-based; details: hepatocytes
[21] = Drug metabolism in rat Hepatocyte assessed as demethylation product M-4 formation; format: ADME, cell-based; details: hepatocytes
[22] = Drug metabolism in dog Hepatocyte assessed as demethylation product M-4 formation; format: ADME, cell-based, Canis lupus familiaris; details: hepatocytes
[23] = Drug metabolism in human Hepatocyte assessed as demethylation product M-4 formation; format: ADME, cell-based; details: hepatocytes
[24] = Drug metabolism in rat Hepatocyte assessed as demethylation product M-1 formation; format: ADME, cell-based; details: hepatocytes
[25] = Drug metabolism in dog Hepatocyte assessed as demethylation product M-1 formation; format: ADME, cell-based, Canis lupus familiaris; details: hepatocytes
[26] = Drug metabolism in human Hepatocyte assessed as demethylation product M-5 formation; format: ADME, cell-based; details: hepatocytes
[27] = Drug metabolism in rat Hepatocyte assessed as demethylation product M-2 formation; format: ADME, cell-based; details: hepatocytes
[28] = Drug metabolism in rat Hepatocyte assessed as demethylation product M-3 formation; format: ADME, cell-based; details: hepatocytes
[29] = Clearance in female Wistar rat plasma at 5 mg/kg, iv; format: ADME, organism-based
[30] = Clearance in female Wistar rat blood at 5 mg/kg, iv; format: ADME, organism-based; details: whole blood
[31] = Volume of distribution at steady state in female Wistar rat blood at 5 mg/kg, iv; format: ADME, organism-based; details: whole blood, read-out: Vdss
[32] = Terminal half life in female Wistar rat blood at 5 mg/kg, iv; format: ADME, organism-based; details: whole blood, read-out: beta t1/2 (converted)
[33] = Clearance in female Beagle dog plasma at 1 mg/kg, iv; format: ADME, organism-based, Canis lupus familiaris
[34] = Clearance in female Beagle dog blood at 1 mg/kg, iv; format: ADME, organism-based, Canis lupus familiaris; details: whole blood
[35] = Volume of distribution at steady state in female Beagle dog blood at 1 mg/kg, iv; format: ADME, organism-based, Canis lupus familiaris; details: whole blood, read-out: Vdss
[36] = Terminal half life in female Beagle dog blood at 1 mg/kg, iv; format: ADME, organism-based, Canis lupus familiaris; details: whole blood, read-out: beta t1/2 (converted)
[37] = Mutagenicity in Salmonella typhimurium by Ames test; format: toxicity; details: salmonella enterica subsp. enterica serovar typhimurium

## CCSC[C@@](O)([C@@H](Nc1cccc2nc(C)ccc12)c1ccc(C)cc1)C(F)(F)F
[1]
  logP: 4.8
[2]
  EC50: 12.6 nM
HeLa
  Emax: 66%
THP-1 [3]
  IC50: 2.51 nM
THP-1 [4]
  Emax: 87%

## COc1ccc([C@H](Nc2cccc3nc(C)ccc23)[C@](O)(CN(C)C)C(F)(F)F)c(Cl)c1F
[1]
  logP: 5.3
[2]
  EC50: 39.8 nM
HeLa
  Emax: 66%
THP-1 [3]
  IC50: 5.01 nM
THP-1 [4]
  Emax: 77%

## COC[C@@](O)([C@@H](Nc1cc(F)cc2[nH]c(=O)ccc12)c1ccc(OC)c(F)c1Cl)C(F)(F)F
[1]
  logP: 3.3
[2]
  EC50: 0.794 nM
HeLa
  Emax: 85%
THP-1 [3]
  IC50: 0.398 nM
THP-1 [4]
  Emax: 95%
PBMC [5]
  IC50: 0.92 nM
PBMC [6]
  Efficacy: 98%
PBMC [7]
  IC50: 0.75 nM
PBMC [8]
  Efficacy: 96%
PBMC [9]
  IC50: 0.88 nM
PBMC [10]
  Efficacy: 95%
PBMC [11]
  IC50: 0.7 nM
PBMC [12]
  Efficacy: 96%
PBMC [13]
  IC50: 0.42 nM
PBMC [14]
  Efficacy: 99%
[15]
  CLint scaled: 15.7 mL/min/kg
[16]
  CLint scaled: 12 mL/min/kg
[17]
  CLint scaled: 21.7 mL/min/kg
[18]
  Papp A→B: 1.9 ×10⁻⁶ cm/s
[19]
  efflux ratio: 0.5
[20]
  Drug metabolism: Metabolite_Detected
[21]
  Drug metabolism: Metabolite_Detected
[22]
  Drug metabolism: Metabolite_Notdetected
[23]
  Drug metabolism: Metabolite_Detected
[24]
  Drug metabolism: Metabolite_Detected
[25]
  Drug metabolism: Metabolite_Detected
[26]
  Drug metabolism: Metabolite_Detected
[27]
  Drug metabolism: Metabolite_Detected
[28]
  Drug metabolism: Metabolite_Detected
[29]
  clearance: 50 mL/min/kg
[30]
  clearance: 60 mL/min/kg
[31]
  Vd: 7 L/kg
[32]
  half-life: 1.9 h
[33]
  clearance: 20 mL/min/kg
[34]
  clearance: 20 mL/min/kg
[35]
  Vd: 2.1 L/kg
[36]
  half-life: 1.3 h

## COc1ccc([C@H](Nc2cccc3nc(C)ccc23)[C@](O)(CSC)C(F)(F)F)c(Cl)c1F
[1]
  logP: 4.5
[2]
  EC50: 0.251 nM
HeLa
  Emax: 89%
THP-1 [3]
  IC50: 0.126 nM
THP-1 [4]
  Emax: 98%

## Nc1ccc(F)c2[nH]c(=O)ccc12
[37]
  Activity: Toxic

## COc1ccc([C@H](Nc2cc(F)cc3[nH]c(=O)ccc23)[C@](O)(CN(C)C)C(F)(F)F)c(Cl)c1F
[1]
  logP: 4.4
[2]
  EC50: 3.98 nM
HeLa
  Emax: 62%
THP-1 [3]
  IC50: 7.94 nM
THP-1 [4]
  Emax: 109%

## CCSC[C@@](O)([C@@H](Nc1cccc2nc(C)ccc12)c1ccc(Cl)c(F)c1O)C(F)(F)F
[1]
  logP: 3.4
[2]
  EC50: 25.1 nM
HeLa
  Emax: 102%
THP-1 [3]
  IC50: 20 nM
THP-1 [4]
  Emax: 107%

## CCSC[C@@](O)([C@@H](Nc1cccc2nc(C)ccc12)c1ccc(OC)c(F)c1Cl)C(F)(F)F
[1]
  logP: 4.9
[2]
  EC50: 0.631 nM
HeLa
  Emax: 87%
THP-1 [3]
  IC50: 0.158 nM
THP-1 [4]
  Emax: 91%

## CCSC[C@@](O)([C@@H](Nc1cccc2nc(C)ccc12)c1cccc(F)c1OC)C(F)(F)F
[1]
  logP: 4.6
[2]
  EC50: 10 nM
HeLa
  Emax: 47%
THP-1 [3]
  IC50: 2 nM
THP-1 [4]
  Emax: 69%

## Nc1c(F)ccc2[nH]c(=O)ccc12
[37]
  Activity: Toxic

## CCSC[C@@](O)([C@@H](Nc1cccc2nc(C)ccc12)c1ccc(OC)c(F)c1)C(F)(F)F
[1]
  logP: 4.1
[2]
  EC50: 6.31 nM
HeLa
  Emax: 77%
THP-1 [3]
  IC50: 5.01 nM
THP-1 [4]
  Emax: 82%

## COc1ccc([C@H](Nc2cccc3nc(C)ccc23)[C@](O)(CC#N)C(F)(F)F)c(Cl)c1F
[1]
  logP: 3.4
[2]
  EC50: 1.58 nM
HeLa
  Emax: 80%
THP-1 [3]
  IC50: 1.26 nM
THP-1 [4]
  Emax: 83%

## CCOC[C@@](O)([C@@H](Nc1cc(F)cc2[nH]c(=O)ccc12)c1ccc(OC)c(F)c1Cl)C(F)(F)F
[1]
  logP: 3.8
[2]
  EC50: 1.58 nM
HeLa
  Emax: 91%
THP-1 [3]
  IC50: 0.794 nM
THP-1 [4]
  Emax: 99%

From ChEMBL document CHEMBL4622936, “Discovery of the potent non-steroidal glucocorticoid receptor modulator BAY 1003803 as clinical candidate” (Bioorg Med Chem Lett, 2020)
